Key:
[1] = Dissociation constant (pKa); assay type: physicochemical
[2] = system: Escherichia coli; assay: Evaluated for percent inhibition against N-acetyl-L-[14C] phenylalanylpuromycin formation at 8e-4M; assay type: functional
Procedure, shortened: (§1)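 Cell-free puromycin reaction with E. coli MRE-600 70S ribosomes (NH4Cl-washed, 4.0 A260 units) in 0.1 mL containing 0.05 M Tris-HCl pH 7.4, 0.1 M NH4Cl, 0.01 M MgCl2, 10 μg poly(U), 0.20 A260 unit N-Ac-[14C]Phe-tRNA, puromycin and inhibitor. Incubated at 37 °C for 30 min. Product extracted into ethyl acetate and counted by scintillation. Single-point inhibition was read at 8×10^-4 M.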

[3] = Evaluated for the inhibition constant determined from the Dixon and slope vs. inhibitor concentration plots; assay type: functional, Escherichia coli
Procedure, shortened: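 Ki values came from the E. coli MRE-600 70S ribosome puromycin reaction, using poly(U), N-Ac-[14C]Phe-tRNA and puromycin in Tris-HCl pH 7.4 with NH4Cl and MgCl2, at 37 °C for 30 min. Inhibitor concentration was varied. Ethyl acetate-extracted product was counted by scintillation. Ki was derived from Dixon plots built by linear regression and from slope versus inhibitor concentration plots.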

[4] = system: Escherichia coli; assay: Generation rate constant […] obtained from the inhibition of growth of Escherichia coli cells; assay type: organism-based
[5] = system: Escherichia coli; assay: Evaluated for the concentration required for a 50% inhibition of N-acetyl-L-[14C] phenylalanylpuromycin formation; assay type: functional; procedure, shortened: as §1

| SMILES | pKa [1] | inhibition [2] | Ki [3] | Log k [4] | ID50 [5] |
| --- | --- | --- | --- | --- | --- |
| O=CNC(CO)C(O)c1ccc([N+](=O)[O-])cc1 (configuration not stated) | 3.77 | 10% | – | – | – |
| O=C(NC(CO)C(O)c1ccc([N+](=O)[O-])cc1)c1ccco1 (configuration not stated) | 3.12 | 10% | – | – | – |
| O=C(NC(CO)C(O)c1ccc([N+](=O)[O-])cc1)C1CC1 (configuration not stated) | 4.83 | 20% | – | – | – |
| O=[N+]([O-])c1ccc(C(O)C(CO)NP(=O)(O)CCl)cc1 (configuration not stated) | 1.4 | 10% | – | – | – |
| O=C(NC(CO)C(O)c1ccc([N+](=O)[O-])cc1)C1CCC1 (configuration not stated) | 4.79 | 10% | – | – | – |
| O=C(NC(CO)C(O)c1ccc([N+](=O)[O-])cc1)C(Br)Br (configuration not stated) | – | – | 1 µM | 1.84 | 70 µM |
| O=C(CO)NC(CO)C(O)c1ccc([N+](=O)[O-])cc1 (configuration not stated) | 3.83 | 10% | – | – | – |
| CC(=O)NC(CO)C(O)c1ccc([N+](=O)[O-])cc1 (configuration not stated) | 4.76 | 34% | – | 0.48 | – |
| CCCC(=O)NC(CO)C(O)c1ccc([N+](=O)[O-])cc1 (configuration not stated) | 4.82 | 34% | – | 0.71 | – |
| O=C(NC(CO)C(O)c1ccc([N+](=O)[O-])cc1)C(Cl)(Cl)Cl (configuration not stated) | 0.65 | – | 3 µM | 0.75 | 250 µM |
| CS(=O)(=O)NC(CO)C(O)c1ccc([N+](=O)[O-])cc1 (configuration not stated) | -0.6 | – | 1.1 µM | – | 200 µM |
| O=C(CCl)NC(CO)C(O)c1ccc([N+](=O)[O-])cc1 (configuration not stated) | 2.86 | – | 27 µM | 1.71 | 500 µM |
| O=C(CF)NC(CO)C(O)c1ccc([N+](=O)[O-])cc1 (configuration not stated) | 2.66 | 27% | – | 1.16 | – |
| N#CCC(=O)NC(CO)C(O)c1ccc([N+](=O)[O-])cc1 (configuration not stated) | 2.43 | – | 1.7 µM | 0.14 | 350 µM |
| O=C(N[C@H](CO)[C@H](O)c1ccc([N+](=O)[O-])cc1)C(Cl)Cl [CHLORAMPHENICOL] | 1.29 | – | 1.6 µM | – | 30 µM |
| CCC(=O)NC(CO)C(O)c1ccc([N+](=O)[O-])cc1 (configuration not stated) | 4.88 | 39% | – | – | – |
| [N-]=[N+]=NCC(=O)NC(CO)C(O)c1ccc([N+](=O)[O-])cc1 (configuration not stated) | 3.03 | 60% | 22 µM | – | – |

— ChEMBL document CHEMBL1121569, “Analogues of chloramphenicol: circular dichroism spectra, inhibition of ribosomal peptidyltransferase, and possible mechanism of action” (J Med Chem, 1980)
